In ChEMBL document CHEMBL1156942, “Inhibitors of hepatitis C virus polymerase: synthesis and characterization of novel 2-oxy-6-fluoro-N-((S)-1-hydroxy-3-phenylpropan-2-yl)-benzamides” (Bioorg Med Chem Lett, 2010):
Active and inactive are the calls of the source. The rule behind the calls is not given here.

How the values were obtained:
Hepatitis C virus [1] = test: Inhibition of HCV Con1 NS5B polymerase; format: functional, Hepatitis C virus (isolate Con1); settings: 1b
In short: (§1)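 The buffer is 20 mM HEPES pH 7.3, 7.5 mM DTT, 10 mM MgCl2, 60 mM NaCl, RNasin, BSA, GTP/ATP/UTP, and CTP supplemented to 20 nM. It uses 100 nM heteropolymer RNA template and 0.25 mM trinucleotide initiator. Incubation is 2 h at room temperature, then stopped with EDTA, and filter-bound label is counted. IC50 comes from 10 twofold dilutions in duplicate, averaged over two separate weighings.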

Hepatitis C virus [2] = test: Inhibition of HCV Con1 NS5B polymerase C316N mutant; format: functional, Hepacivirus hominis; settings: isolate Con1
In short: (§2)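 Mutant Con1 NS5B (Δ21) at 30 nM was run in a de novo initiation assay with 100 nM heteropolymer RNA template and 0.25 mM trinucleotide initiator. Incubation: RT, 2 h, stopped with EDTA. Read-out: filter-bound label. IC50 from 10 twofold dilutions in duplicate; means of duplicates on two weighings.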

Hepatitis C virus [3] = test: Inhibition of HCV Con1 NS5B polymerase C316Y mutant; format: functional, Hepacivirus hominis; settings: isolate Con1; in short: as §2
Hepatitis C virus [4] = test: Inhibition of HCV 1a NS5B polymerase; format: functional, Hepatitis C virus subtype 1a; in short: as §1
Hepatitis C virus [5] = test: Inhibition of HCV Con1 NS5B polymerase G554D mutant; format: functional, Hepacivirus hominis; settings: isolate Con1; in short: as §2
Hepatitis C virus [6] = test: Inhibition of HCV Con1 NS5B polymerase M414T mutant; format: functional, Hepacivirus hominis; settings: isolate Con1; in short: as §2
Hepatitis C virus [7] = test: Selectivity ratio of IC50 for HCV Con1 NS5B polymerase C316Y mutant to IC50 for HCV 1b Con1 NS5B polymerase; format: functional, Hepacivirus hominis, isolate Con1
Hepatitis C virus [8] = test: Selectivity ratio of IC50 for HCV Con1 NS5B polymerase G554D mutant to IC50 for HCV 1b Con1 NS5B polymerase; format: functional, Hepacivirus hominis, isolate Con1
[9] = system: Hepatitis C virus genotype 2; test: Inhibition of HCV genotype 2 NS5B polymerase up to 200 uM
[10] = system: Hepatitis C virus genotype 3; test: Inhibition of HCV genotype 3 NS5B polymerase up to 200 uM
Hepatitis C virus [11] = test: Selectivity ratio of IC50 for HCV Con1 NS5B polymerase M414T mutant to IC50 for HCV 1b Con1 NS5B polymerase; format: functional, Hepacivirus hominis, isolate Con1
[12] = system: Hepatitis C virus genotype 4; test: Inhibition of HCV genotype 4 NS5B polymerase up to 200 uM

| SMILES | IC50 (Hepatitis C virus [1]) [µM] | further results |
| --- | --- | --- |
| COCCN(C(=O)c1c(F)cccc1OCC(=O)N[C@H](CO)Cc1ccccc1)C(C)C | 6 | – |
| CCCN(CC1CC1)C(=O)c1c(F)cccc1OCC(=O)N[C@H](CO)Cc1ccccc1 | 2.6 | – |
| O=C(COc1cccc(F)c1C(=O)NCCC1=CCCCC1)N[C@H](CO)Cc1ccccc1 | 4.3 | – |
| CC(C)CCN(C)C(=O)c1c(F)cccc1OCC(=O)N[C@H](CO)Cc1ccccc1 | 0.47 | – |
| CC(C)(C)CC[C@@]1(C)CC(C2=NS(=O)(=O)c3cc(NS(C)(=O)=O)ccc3N2)=C(O)c2ccccc21 | – | IC50 (Hepatitis C virus [2]): 0.004 µM; IC50 (Hepatitis C virus [3]): 0.008 µM; IC50 (Hepatitis C virus [4]): 0.003 µM; IC50 (Hepatitis C virus [5]): 0.3 µM; IC50 (Hepatitis C virus [6]): 0.004 µM |
| C[S+]([O-])CCNC(=O)c1c(F)cccc1OCC(=O)N[C@H](CO)Cc1ccccc1 (stereo partly specified) | > 20 | – |
| C[C@H](c1ccccc1)N(C)C(=O)c1c(F)cccc1OCC(=O)N[C@H](CO)Cc1ccccc1 | 0.43 | – |
| CCCCN(C)C(=O)c1c(F)cccc1OCC(=O)N[C@H](CO)Cc1ccccc1 | – | IC50 (Hepatitis C virus [2]): 0.9 µM; IC50 (Hepatitis C virus [3]): 90 µM; Ratio IC50 (Hepatitis C virus [7]): 100; IC50 (Hepatitis C virus [4]): 43 µM; IC50 (Hepatitis C virus [5]): 120 µM; Ratio IC50 (Hepatitis C virus [8]): 150; inhibition [9]: inactive; inhibition [10]: inactive; IC50 (Hepatitis C virus [6]): 10 µM; Ratio IC50 (Hepatitis C virus [11]): 10; inhibition [12]: inactive |
| O=C(COc1cccc(F)c1C(=O)NCCC1=CCCCC1)N[C@@H](CO)Cc1ccccc1 | > 20 | – |
| CCN(CC)C(=O)c1c(F)cccc1OCC(=O)N[C@H](CO)Cc1ccccc1 | 6 | – |
| O=C(COc1cccc(F)c1C(=O)NCCc1ccccc1)N[C@H](CO)Cc1ccccc1 | > 20 | – |
| O=C(COc1cccc(F)c1C(=O)N1CCCC1C1CCCCC1)N[C@H](CO)Cc1ccccc1 (stereo partly specified) | 4 | – |
| O=C(COc1cccc(F)c1C(=O)N1CCCCC1)N[C@H](CO)Cc1ccccc1 | > 20 | – |
| CCCCNC(=O)c1c(F)cccc1OCC(=O)N[C@H](CO)Cc1ccccc1 | > 20 | – |
| CCOCCN(CCOCC)C(=O)c1c(F)cccc1OCC(=O)N[C@H](CO)Cc1ccccc1 | > 20 | – |
| O=C(COc1cccc(F)c1C(=O)N1CCCC1Cc1ccccn1)N[C@H](CO)Cc1ccccc1 (stereo partly specified) | > 20 | – |
| O=C(COc1cccc(F)c1C(=O)N1CCCC1c1cccc(Cl)c1)N[C@H](CO)Cc1ccccc1 (stereo partly specified) | 1.9 | – |
| C=CCN(CC=C)C(=O)c1c(F)cccc1OCC(=O)N[C@H](CO)Cc1ccccc1 | 2.2 | – |
| O=C(COc1cccc(F)c1C(=O)NCCC1CCCCC1)N[C@H](CO)Cc1ccccc1 | > 20 | – |
| COC[C@H]1CCCN1C(=O)c1c(F)cccc1OCC(=O)N[C@H](CO)Cc1ccccc1 | 20 | – |
| CCOc1cc(CCNC(=O)c2c(F)cccc2OCC(=O)N[C@H](CO)Cc2ccccc2)ccc1OC | > 20 | – |
| CC(C)(C)CCNC(=O)c1c(F)cccc1OCC(=O)N[C@H](CO)Cc1ccccc1 | > 20 | – |

| SMILES | IC50 (Hepatitis C virus [1]) [µM] | further results |
| --- | --- | --- |
| CN(CCc1ccccc1)C(=O)c1c(F)cccc1OCC(=O)N[C@H](CO)Cc1ccccc1 | 20 | – |
| O=C(COc1cccc(F)c1C(=O)NCCCCO)N[C@H](CO)Cc1ccccc1 | > 20 | – |
| CCN(C(=O)c1c(F)cccc1OCC(=O)N[C@H](CO)Cc1ccccc1)C(C)C | 7 | – |
| O=C(COc1cccc(F)c1C(=O)N1CCCCCC1)N[C@H](CO)Cc1ccccc1 | 2.6 | – |
| CCCN(CCC)C(=O)c1c(F)cccc1OCC(=O)N[C@H](CO)Cc1ccccc1 | 2.7 | – |
| CNC(=O)c1c(-c2ccc(F)cc2)oc2cc(N(CCO)S(C)(=O)=O)c(C3CC3)cc12 [NESBUVIR] | – | IC50 (Hepatitis C virus [2]): 0.12 µM; IC50 (Hepatitis C virus [3]): 2 µM; IC50 (Hepatitis C virus [4]): 0.04 µM; IC50 (Hepatitis C virus [5]): 0.05 µM; IC50 (Hepatitis C virus [6]): 0.06 µM |
| COC(=O)[C@@H](Cc1ccccc1)N(C)C(=O)c1c(F)cccc1OCC(=O)N[C@H](CO)Cc1ccccc1 | 4.3 | – |
| CCCN(CC)C(=O)c1c(F)cccc1OCC(=O)N[C@H](CO)Cc1ccccc1 | 2.3 | – |
| CCN(CCOC)C(=O)c1c(F)cccc1OCC(=O)N[C@H](CO)Cc1ccccc1 | 8 | – |
| O=C(COc1cccc(F)c1C(=O)N[C@H](CO)Cc1ccccc1)NCCC1=CCCCC1 | > 20 | – |
| CCCN(C)C(=O)c1c(F)cccc1OCC(=O)N[C@H](CO)Cc1ccccc1 | 6 | – |
| COC[C@H](Cc1ccccc1)NC(=O)COc1cccc(F)c1C(=O)NCCC1=CCCCC1 | > 20 | – |
| COCCNC(=O)c1c(F)cccc1OCC(=O)N[C@H](CO)Cc1ccccc1 | > 20 | – |
| CC(C)CCNC(=O)c1c(F)cccc1OCC(=O)N[C@H](CO)Cc1ccccc1 | > 20 | – |
| O=C(COc1cccc(F)c1C(=O)N1CCCC1)N[C@H](CO)Cc1ccccc1 | > 20 | – |
| O=C(COc1cccc(F)c1C(=O)N1CCC(c2ccccc2)C1)N[C@H](CO)Cc1ccccc1 (stereo partly specified) | 10 | – |
| CC1CCN(C(=O)c2c(F)cccc2OCC(=O)N[C@H](CO)Cc2ccccc2)CC1 | 2.3 | – |
| CCCCN(CC)C(=O)c1c(F)cccc1OCC(=O)N[C@H](CO)Cc1ccccc1 | 0.47 | – |
| COC[C@@H]1CCCN1C(=O)c1c(F)cccc1OCC(=O)N[C@H](CO)Cc1ccccc1 | 7.7 | – |
| COC(=O)[C@H](c1ccccc1)N(C)C(=O)c1c(F)cccc1OCC(=O)N[C@H](CO)Cc1ccccc1 | 4.6 | – |
| CCCN(CCOC)C(=O)c1c(F)cccc1OCC(=O)N[C@H](CO)Cc1ccccc1 | 17 | – |
